Assay results gathered from unrelated publications.
Target: Interferon-induced, double-stranded RNA-activated protein kinase (EIF2AK2, Homo sapiens, UniProt P19525)

CS(=O)(=O)N1CCCC(NC(=O)[C@H](CCC2CCCCC2)NC(=O)c2ccc(CNC(=O)c3cnc4ccccn34)cc2)C1 (some centres unmarked) — remaining binding (cell-free assay, competition with immobilised ligand; 0.1 µM): 47%
O=C(NCCCN1CCOCC1)c1ccc(Nc2ncc(Cl)c(-c3ccc(Cl)s3)n2)cc1 — remaining binding (binding, competition with immobilised ligand; 1 µM): 58%
COc1ccnn2ncc(-c3ccnc(N(C)C)n3)c12 — remaining binding (binding; 1 µM): 100%
CNC(=O)[C@@H]1CC[C@@H](n2c(-c3ccc4cnccc4c3)nc3ccc(C(=O)NCc4cccc(C(N)=O)c4)cc32)C1 — remaining binding (binding, competition with immobilised ligand; 1 µM): 94%
CN(C)c1ncc(F)c(-c2cnn3ncccc23)n1 — remaining binding (binding; 1 µM): 100%
Nc1ncc2c(n1)-c1c([nH]c3ccc(C#CC4CC4)cc13)CCCC2 — remaining binding (binding, competition with immobilised ligand; 1 µM): 100%
c1cnn2ncc(-c3ccnc(N4CCC45COC5)n3)c2c1 — remaining binding (binding; 1 µM): 100%
CN1CCN(c2cnc3c(C4CCN(C(=O)c5ccc(OC(F)(F)F)cc5N)CC4)ncnc3c2)CC1 — remaining binding (cell-free assay, competition with immobilised ligand; 1 µM): 85%
N[C@@H]1CCN(c2nccc(-c3cnn4ncccc34)n2)C1 — remaining binding (binding; 1 µM): 100%
O=C(NCc1ncc(C(F)(F)F)cc1Cl)c1ccc2c(c1)C1(CCS(=O)(=O)CC1)[C@@H](C1CC1)N2S(=O)(=O)c1ccc(F)cc1 — remaining binding (cell-free assay, competition with immobilised ligand; 1 µM): 97%
O=C(Nc1c[nH]nc1C(=O)NC1CCNCC1)c1cc(F)cc(F)c1 — remaining binding (binding, competition with immobilised ligand; 1 µM): 100%
O=C(NCCCN1CCOCC1)c1ccc(Nc2nccc(-c3cc4ccccc4s3)n2)cc1 — remaining binding (binding, competition with immobilised ligand; 1 µM): 64%
CN(C)c1nccc(-c2cnn3ncccc23)n1 — remaining binding (binding; 1 µM): 100%
CCOC(=O)c1cc2cc(-c3cc(C(=O)NCc4ccc(C(=O)O)cc4)nn3C)ccc2[nH]1 — remaining binding (cell-free assay, competition with immobilised ligand; 0.1 µM): 100%
COc1cnc(Nc2cccc(S(N)(=O)=O)c2)nc1N1CCN(c2ccccc2)C(=O)C1 — remaining binding (binding, competition with immobilised ligand; 1 µM): 99%
COc1ncc2cc3ccccc3nc2c1C#N — remaining binding (cell-free assay, competition with immobilised ligand; 5 µM): 100%
O=C(O)c1cc(-c2ccc(C3CCNCC3)cc2)c2ccc(-c3ccc(C(F)(F)F)cc3)cc2c1 — remaining binding (cell-free assay, competition with immobilised ligand; 1 µM): 100%
O=C(c1ccc(Nc2ncc(Cl)c(-c3ccc(Cl)s3)n2)cc1)N1CCC(N2CCCC2)CC1 — remaining binding (binding, competition with immobilised ligand; 1 µM): 14%
CN(C)c1ncnc(-c2ccc3nc(Nc4cc(CN5CCN(C(=O)CC(F)(F)F)CC5)ccn4)[nH]c3c2)c1Cl — remaining binding (cell-free assay, competition with immobilised ligand; 1 µM): 100%
C[C@@H]1CCN(c2nccc(-c3cnn4ncccc34)n2)C1 — remaining binding (binding; 1 µM): 83%
